Marks after values point to notes of the source that are not given here.
How the values were obtained:
[1] = tested on: coagulation in hemostasis; experiment: Anticoagulant activity, activated partial thromboplastin time; type: biochemical; conditions: value (range), n = 6
Method in brief: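 APTT was measured turbidimetrically on a hemocoagulometer using centrifuged citrated blood. Change is given as percent of control with a range in parentheses, n = 6. Significance was tested against control and reference drugs at p ≤ 0.05 or p ≤ 0.001.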

[2] = tested on: ADP-induced platelet aggregation; experiment: ADP-induced platelet aggregation; type: cell-based; conditions: pro-aggregation activity versus etamsylate
Method in brief: (§1)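 Citrated blood was centrifuged, and platelet aggregation was recorded on an aggregometer using a published method. Collagen induced the latent period; ADP induced maximum amplitude and aggregation rate. Changes are given as percent of control, n = 6. Significance was tested against control and reference drugs at p ≤ 0.05 or p ≤ 0.001.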

[3] = tested on: collagen-induced platelet aggregation; experiment: Collagen-induced platelet aggregation; type: cell-based
Method in brief: as §1

| Compound | APTT (activated partial thromboplastin time) [1] | Platelet aggregation activity relative to etamsylate [2] | Effect on latent period (in words) [3] |
| --- | --- | --- | --- |
| CC(=O)Oc1ccccc1C(=O)O [Acetylsalicylic acid, reference compound] | +1.1 (0.5–1.9)^e percent of control | – | – |
| C[N+](C)(C)CC(=O)NN=C1C(=O)N(CCn2cnc3c(N)ncnc32)c2ccccc21.[Cl-] [Compound 3a, 2-(2-{1-[2-(6-Amino-9H-purin-9-yl)ethyl]-2-oxo-2,3-dihydro-1H-indol-3-ylidene}hydrazinyl)-N,N,N-trimethyl-2-oxoethan-1-aminium chloride] | +3.7 (2.9–5.4)^e percent of control | – | – |
| Cc1ccc2c(c1)C(=NNC(=O)C[N+](C)(C)C)C(=O)N2CCn1cnc2c(N)ncnc21.[Cl-] [Compound 3b, 2-(2-{1-[2-(6-Amino-9H-purin-9-yl)ethyl]-5-methyl-2-oxo-2,3-dihydro-1H-indol-3-ylidene}hydrazinyl)-N,N,N-trimethyl-2-oxoethan-1-aminium chloride] | +6.5 (4.9–8.3)^c,e percent of control | – | – |
| CCc1ccc2c(c1)C(=NNC(=O)C[n+]1ccccc1)C(=O)N2CCn1cnc2c(N)ncnc21.[Cl-] [Compound 3c, 1-[2-(2-{1-[2-(6-Amino-9H-purin-9-yl)ethyl]-5-ethyl-2-oxo-2,3-dihydro-1H-indol-3-ylidene}hydrazinyl)-2-oxoethyl]pyridinium chloride] | +5.3 (4.1–9.6)^c,e percent of control | – | – |
| Cc1ccc2c(c1)C(=NNC(=O)C[n+]1cccc(C)c1C)C(=O)N2CCn1cnc2c(N)ncnc21.[Br-] [Compound 3d, 1-[2-(2-{1-[2-(6-Amino-9H-purin-9-yl)ethyl]-5-methyl-2-oxo-2,3-dihydro-1H-indol-3-ylidene}hydrazinyl)-2-oxoethyl]-2,3-dimethylpyridinium bromide] | +2.5 (1.8–4.3)^e percent of control | – | – |
| Cn1c(=O)c2c(ncn2CCN2C(=O)C(=NNC(=O)C[N+](C)(C)C)c3ccccc32)n(C)c1=O.[Cl-] [Compound 4a, 2-[2-(1-{2-[1,3-Dimethyl-2,6-dioxo-2,3-dihydro-1H-purin-7(6H)-yl]ethyl}-2-oxo-2,3-dihydro-1H-indol-3-ylidene)hydrazinyl]-N,N,N-trimethyl-2-oxoethan-1-aminium chloride] | +8.4 (7.3–10.4)^c,e percent of control | – | – |
| Cc1ccc2c(c1)C(=NNC(=O)C[N+](C)(C)C)C(=O)N2CCn1cnc2c1c(=O)n(C)c(=O)n2C.[Cl-] [Compound 4b, 2-[2-(1-{2-[1,3-Dimethyl-2,6-dioxo-2,3-dihydro-1H-purin-7(6H)-yl]ethyl}-5-methyl-2-oxo-2,3-dihydro-1H-indol-3-ylidene)hydrazinyl]-N,N,N-trimethyl-2-oxoethan-1-aminium chloride] | +7.3 (5.6–9.4)^c,e percent of control | more than twofold | without affecting the latent period |
| Sodium heparin [reference compound] | +20.3 (19.7–21.4)^d percent of control | – | – |

— publication PMC9007260 (Russian Journal of Organic Chemistry, 2022)
